Test results taken from ChEMBL document CHEMBL1154531, “Synthesis and structure-activity studies of novel homomorpholine oxazolidinone antibacterial agents” (Bioorg Med Chem Lett, 2009).
≈ marks a conversion by molar mass, not a printed value.

Key:
Assay type in all cases: functional
Streptococcus pneumoniae = test: Antibacterial activity against Streptococcus pneumoniae SV1 SP-3 by micro broth method
Outline: (§1)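 Minimum inhibitory concentration determined by broth microdilution and reported in μg/mL.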

Streptococcus pyogenes = test: Antibacterial activity against Streptococcus pyogenes C-203 by micro broth method; outline: as §1
Enterococcus faecalis = test: Antibacterial activity against Enterococcus faecalis MGH-2 EF1-1 by micro broth method; outline: as §1
Staphylococcus aureus = test: Antibacterial activity against Staphylococcus aureus UC-76 SA-1 by micro broth method; outline: as §1
Escherichia coli = test: Antibacterial activity against Escherichia coli by transcription-translation assay
Outline: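 Cell-free E. coli coupled in vitro transcription/translation system with a luciferase reporter as read-out.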

| Structure (SMILES) | MIC (Streptococcus pneumoniae) [µg/mL] | MIC (Streptococcus pyogenes) [µg/mL] | MIC (Enterococcus faecalis) [µg/mL] | MIC (Staphylococcus aureus) [µg/mL] | IC50 (Escherichia coli) [µM] |
| --- | --- | --- | --- | --- | --- |
| COC(=O)NC[C@H]1CN(c2ccc(N3CCCOCC3)cc2)C(=O)O1 | 16 (≈ 45.8 µM) | 8 (≈ 22.9 µM) | 16 (≈ 45.8 µM) | 16 (≈ 45.8 µM) |  |
| O=C1O[C@@H](Cn2ccnn2)CN1c1cc(F)c(N2CCCOCC2)c(F)c1 | 2 (≈ 5.27 µM) | 1 (≈ 2.64 µM) | 2 (≈ 5.27 µM) | 2 (≈ 5.27 µM) |  |
| NC(=O)[C@H]1CN(c2cc(F)c(N3CCCOCC3)c(F)c2)C(=O)O1 | 4 (≈ 11.7 µM) | 4 (≈ 11.7 µM) | 8 (≈ 23.4 µM) | 4 (≈ 11.7 µM) | 5.87 |
| CNC(=O)[C@H]1CN(c2cc(F)c(N3CCCOCC3)c(F)c2)C(=O)O1 | 4 (≈ 11.3 µM) | 4 (≈ 11.3 µM) | 8 (≈ 22.5 µM) | 4 (≈ 11.3 µM) | 6.37 |
| CC(=O)NC[C@H]1CN(c2ccc(N3CCCOCC3)cc2)C(=O)O1 | 8 (≈ 24 µM) | 8 (≈ 24 µM) | 16 (≈ 48 µM) | 8 (≈ 24 µM) |  |
| CC(=O)NC[C@H]1CN(c2cc(F)c(N3CCCOCC3)c(F)c2F)C(=O)O1 | 1 (≈ 2.58 µM) | 2 (≈ 5.16 µM) | 2 (≈ 5.16 µM) | 2 (≈ 5.16 µM) | 3.93 |
| CC(=O)NC[C@H]1CN(c2ccc(N3CCCOCC3)c(F)c2)C(=O)O1 | 2 (≈ 5.69 µM) | 2 (≈ 5.69 µM) | 2 (≈ 5.69 µM) | 4 (≈ 11.4 µM) | 2.3 |
| CC(C)(C)OC(=O)NC[C@H]1CN(c2ccc(N3CCCOCC3)cc2)C(=O)O1 | 16 (≈ 40.9 µM) | 32 (≈ 81.7 µM) | 32 (≈ 81.7 µM) | 16 (≈ 40.9 µM) |  |
| CNC(=O)[C@H]1CN(c2cc(F)c(N3CCCOCC3)c(F)c2F)C(=O)O1 | 16 (≈ 42.9 µM) | 16 (≈ 42.9 µM) | 32 (≈ 85.7 µM) | 16 (≈ 42.9 µM) | 18.9 |
| NC(=O)[C@H]1CN(c2ccc(N3CCCOCC3)cc2)C(=O)O1 | 32 (≈ 105 µM) | 64 (≈ 210 µM) | 64 (≈ 210 µM) | 32 (≈ 105 µM) |  |
| O=C1O[C@@H](Cn2ccnn2)CN1c1ccc(N2CCCOCC2)cc1 | 16 (≈ 46.6 µM) | 8 (≈ 23.3 µM) | 32 (≈ 93.2 µM) | 16 (≈ 46.6 µM) |  |
| CC(=O)NC[C@H]1CN(c2ccc(N3CCOCC3)c(F)c2)C(=O)O1 [LINEZOLID] |  | 2 (≈ 5.93 µM) |  |  |  |
| CCC(=O)NC[C@H]1CN(c2cc(F)c(N3CCCOCC3)c(F)c2)C(=O)O1 | 2 (≈ 5.22 µM) | 1 (≈ 2.61 µM) | 2 (≈ 5.22 µM) | 2 (≈ 5.22 µM) | 2.1 |
| C#Cc1cn(C[C@H]2CN(c3cc(F)c(N4CCCOCC4)c(F)c3)C(=O)O2)nn1 | 2 (≈ 4.96 µM) | 2 (≈ 4.96 µM) | 2 (≈ 4.96 µM) | 4 (≈ 9.92 µM) |  |

Next, values leading:

| MIC (Streptococcus pneumoniae) [µg/mL] | MIC (Streptococcus pyogenes) [µg/mL] | MIC (Enterococcus faecalis) [µg/mL] | MIC (Staphylococcus aureus) [µg/mL] | IC50 (Escherichia coli) [µM] | Structure (SMILES) |
| --- | --- | --- | --- | --- | --- |
| 32 (≈ 78.2 µM) | 32 (≈ 78.2 µM) | 64 (≈ 156 µM) | 32 (≈ 78.2 µM) |  | CC(C)(C)OC(=O)NC[C@H]1CN(c2ccc(N3CCCOCC3)c(F)c2)C(=O)O1 |
| 4 (≈ 12.2 µM) | 2 (≈ 6.09 µM) | 8 (≈ 24.4 µM) | 4 (≈ 12.2 µM) |  | O=C1O[C@@H](CO)CN1c1cc(F)c(N2CCCOCC2)c(F)c1 |
| > 64 | > 64 | > 64 | > 64 |  | Cl.NC[C@H]1CN(c2ccc(N3CCCOCC3)c(F)c2)C(=O)O1 |
| 1 (≈ 2.59 µM) | 1 (≈ 2.59 µM) | 2 (≈ 5.19 µM) | 2 (≈ 5.19 µM) | 1.9 | COC(=O)NC[C@H]1CN(c2cc(F)c(N3CCCOCC3)c(F)c2)C(=O)O1 |
| 8 (≈ 23.7 µM) | 8 (≈ 23.7 µM) | 16 (≈ 47.4 µM) | 16 (≈ 47.4 µM) |  | CNC(=O)[C@H]1CN(c2ccc(N3CCCOCC3)c(F)c2)C(=O)O1 |
| 32 (≈ 100 µM) | 32 (≈ 100 µM) | 64 (≈ 200 µM) | 32 (≈ 100 µM) |  | CNC(=O)[C@H]1CN(c2ccc(N3CCCOCC3)cc2)C(=O)O1 |
| 16 (≈ 49.5 µM) | 8 (≈ 24.7 µM) | 16 (≈ 49.5 µM) | 8 (≈ 24.7 µM) |  | NC(=O)[C@H]1CN(c2ccc(N3CCCOCC3)c(F)c2)C(=O)O1 |
| 16 (≈ 37.4 µM) | 8 (≈ 18.7 µM) | 32 (≈ 74.9 µM) | 8 (≈ 18.7 µM) |  | CC(C)(C)OC(=O)NC[C@H]1CN(c2cc(F)c(N3CCCOCC3)c(F)c2)C(=O)O1 |
| > 64 | > 64 | > 64 | > 64 |  | O=C1O[C@@H](CO)CN1c1ccc(N2CCCOCC2)cc1 |
| 16 (≈ 44.5 µM) | 16 (≈ 44.5 µM) | 32 (≈ 89.1 µM) | 16 (≈ 44.5 µM) | 23.4 | NC(=O)[C@H]1CN(c2cc(F)c(N3CCCOCC3)c(F)c2F)C(=O)O1 |
| 4 (≈ 8.41 µM) | 2 (≈ 4.21 µM) | > 32 | > 32 |  | C[Si](C)(C)C#Cc1cn(C[C@H]2CN(c3cc(F)c(N4CCCOCC4)c(F)c3)C(=O)O2)nn1 |
| 1 (≈ 2.71 µM) | 1 (≈ 2.71 µM) | 1 (≈ 2.71 µM) | 2 (≈ 5.41 µM) | 1.67 | CC(=O)NC[C@H]1CN(c2cc(F)c(N3CCCOCC3)c(F)c2)C(=O)O1 |
